Screening data: PubChem, several laboratories
The entries come from a sample that favours hits as a whole.
ROMK primary: modulators of human ROMK potassium channel | P48048 | Tet-inducible ROMK, thallium flux fluorescence; actives lie on both sides | B-score at 10 µM | 130,000 compounds, 2% hits | AID 1918;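 active = signal ratio slope over the read window, or its plate-corrected B-score, at least 3 SD from the plate mean, either direction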;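 note: B-score of the F/F0 ratio slope over 7 to 12 s after thallium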
Target sequence (P48048 whole entry, looked up): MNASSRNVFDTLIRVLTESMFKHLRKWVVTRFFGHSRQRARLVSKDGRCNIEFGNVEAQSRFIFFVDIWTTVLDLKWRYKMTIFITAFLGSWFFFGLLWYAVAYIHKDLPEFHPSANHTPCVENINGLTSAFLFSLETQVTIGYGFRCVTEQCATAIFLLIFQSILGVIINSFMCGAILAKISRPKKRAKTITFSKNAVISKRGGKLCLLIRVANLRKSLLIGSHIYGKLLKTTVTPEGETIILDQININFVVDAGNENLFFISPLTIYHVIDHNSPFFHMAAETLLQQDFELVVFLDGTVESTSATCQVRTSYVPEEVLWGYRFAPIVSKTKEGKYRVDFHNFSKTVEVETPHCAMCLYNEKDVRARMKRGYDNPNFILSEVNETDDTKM
Biofilm kill mix: mixtures killing C. albicans biofilm; C. albicans biofilm persisters + clotrimazole, fluorescence viability; primary screen in compound mixtures of four per well; inhibition, % at 7.6 µM; 120,000 compounds, 0.02% hits;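 active = inhibition above 30.3% in the primary screen of four-compound pools, then above 30% when the compound was retested; inconclusive = passed the primary limit but could not be retested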;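 note: compounds exposed to preformed 24 h biofilms for 48 h; 0% = untreated biofilm control and 100% = clotrimazole plus chlorhexidine kill blank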
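Test system: C. albicans biofilms. Buffer or medium: RPMI/MOPS medium, pH 7.0. Timing: 48 h compound exposure at 37 °C. Technique: Alamar Blue fluorescence. Evaluation: percent inhibition of biofilm viability.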
ROMK retest: human ROMK channel modulation, retest confirmation; shares compounds with ROMK primary; ROMK thallium flux, fluorescence ratio; active compounds read low; normalized thallium flux (F/F0 slope) at 10 µM; 3,000 compounds, 54% hits; AID 1917;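 active = Flux at 10 µM at least 3 SD below or above vehicle control mean in one or both replicates; inconclusive = no clear call, values can overlap the other calls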
The depositor's hits bear a star; u = inconclusive; x = no result shown.

SMILES | ROMK primary | Biofilm kill mix | ROMK retest
CN1CCN(Cc2c(O)ccc3cc(Br)ccc23)CC1 | -0.95 | 6 | x
O=[N+]([O-])c1nn(-c2ccc3c(c2)OCCO3)n(O)c1=NCCC1=CCCCC1 | 0.77 | 22 | x
COC(=O)c1ccc(/C=C(\C#N)C(=O)NC(C)c2ccccc2)cc1 (stereo unspecified) | x | 28 | 0.049*
CCOC(=O)c1c(C)n(C)c2ccc(OC)c(NC(=O)CN3CCCCC3)c12 | -4.1* | x | 0.056*
Cc1ccnc(SCC(=O)c2ccc(Br)s2)n1 | -0.084 | 13 | x
COc1ccccc1/C=C/C1=NC(=C\C=C/c2ccccc2)/C(=O)O1 | -0.13 | 19 | x
COCCCn1c(=NC(=O)c2ccncc2)c(C#N)cc2c(=O)n3cccc(C)c3nc21 | x | x | 0.06*
N#C/C(=C\c1ccc(F)cc1)c1n[nH]c(Cn2cncn2)n1 | -1.1 | x | x
O=C(CSc1nc2c(sc3ccccc32)c(=O)n1CCCN1CCCC1)NCc1ccccc1 | -3.5* | 11 | 0.06*
COc1ccc(/C(O)=C2/C(=O)C(=O)N(c3ncccn3)C2c2ccc(OC)cc2)cc1 (stereo unspecified) | -0.18 | 10 | x
Cc1ccc(NC(=S)NCC2CCN(C(C)c3ccccc3)C2)cc1C (stereo unspecified) | -4.2* | 24 | 0.059*
Cc1ccc(C=Nc2cc([N+](=O)[O-])ccc2C)s1 | 0.12 | 12 | x
Cc1cc(NC(=O)Nc2cccc3ccccc23)no1 | x | 18 | x
CCOC(=O)c1cccc(Nc2nc(-c3cccnc3)nc3ccccc23)c1 | 0.0026 | x | x
O=C(O)c1ccoc1CN1CCCCC1 | 1.7* | 9 | 0.075
CCc1ccc(-c2cc(C(=O)N/N=C/c3ccco3)[nH]n2)cc1 | -3.2* | 14 | 0.063*
CC(=O)Nc1ccc(S(=O)(=O)NNC(=O)c2cccc3ccccc23)cc1 | -0.098 | x | x
Cc1ccc(Nc2ccc(C(=O)NCCc3ccccc3)cn2)cc1 | 2.1 | 8 | x
Cc1ccc2nsnc2c1NS(=O)(=O)c1c(C)ccc2nsnc12 | 0.81 | x | x
Cc1ccc(-n2c(C)c([N+](=O)[O-])c3ccc(O)c(CN(C)C)c32)cc1 | -5.3* | x | 0.049*
O=c1nccc(Nc2ccccc2)[nH]1 | x | 17 | x
NC(CO)C12CC3CC(CC(C3)C1)C2 (stereo unspecified) | -0.54 | 29 | x
N#C/C(=C\c1ccc(-c2ccc(F)cc2)o1)C(=O)Nc1nc(-c2cccs2)cs1 | x | -1 | x
CC(C)CCN1CCN(Cc2cccc3nonc23)CC1CCO (stereo unspecified) | -1.5 | -1 | x
CC(OC(=O)C1=Cc2ccccc2OC1)C(=O)NCc1ccco1 (stereo unspecified) | -0.22 | 18 | x
SMILES | ROMK primary | Biofilm kill mix | ROMK retest
CCC(C)(C)c1ccc(OCCCC[n+]2cccc(C)c2C)c(C(C)(C)CC)c1 | x | 18 | 0.037*
Cc1cc(C)nc(SCc2ccc(C(=O)N/N=C/c3ccncc3)cc2)n1 | 1.5 | 13 | x
CCNC(=O)COC(=O)c1cc(C)n(-c2ccccc2)c1C | 0.86 | 16 | x
NS(=O)(=O)c1ccc(CCNC(=O)CSc2nc3ccccc3c3nc(CCN4CCCCC4)nn23)cc1 | 0.53 | 14 | x
O=C(/C=C\Nc1ccc2c(c1)OCO2)c1ccc2c(c1)OCO2 | x | 18 | 0.059*
Cc1ccc(N=C2NC(=O)/C(=C/c3cn(C)c4ccccc34)S2)cc1C | -3.4* | 6 | u
CCCCn1c(=O)n(C)c(=O)c2c(C(F)(F)F)cc(-c3ccncc3)nc21 | -2.3 | x | x
Cn1cnc([N+](=O)[O-])c1S(=O)(=O)c1ccc(Cl)cc1 | -4.8* | 8 | 0.059*
N#C[C@H]1[C@H](c2ccccc2)[C@](C#N)(C(=O)c2ccccc2)[C@@H]2C=Cc3ccccc3N21 | -2.8* | x | 0.074
CCC1=NN(S(=O)(=O)c2ccc(C)cc2)C(O)(C(F)(F)F)C1 (stereo unspecified) | 0.6 | 15 | x
Cc1ccc(N2/C(=N/c3nc(C)cc(C)n3)NC(=O)CC2C(=O)O)cc1 (stereo unspecified) | 0.0097 | x | x
CCN1CCN(C(=O)Nc2ccc(OC)cc2OC)CC1 | 0.087 | 5 | x
Cc1cccc(OCCn2c(CCCO)nc3ccccc32)c1 | -2.8* | x | 0.059*
CCOc1cc(N2CCOCC2)c(OCC)cc1NC(=O)c1cc(-c2ccco2)nc2ccccc12 | x | x | 0.066*
CCc1c(C)nc2ncnn2c1N1CCC(C(=O)Nc2cccc(C(C)=O)c2)CC1 | x | x | u
CC1CCCCC1NC(=O)COC(=O)CNC(=O)c1cccc(F)c1 (stereo unspecified) | -2.1* | 10 | 0.09
Cc1nc2nc(-c3cccs3)cn2nc1C | -8.5* | x | 0.042*
CC1Cc2ccccc2N1C(=O)CSc1nnnn1C (stereo unspecified) | -0.75 | x | x
CNC(=O)c1sccc1-n1cccc1 | 2.9* | x | 0.076
O=S(=O)(c1cccc2cccnc12)N1CCN(c2ccc(F)cc2)CC1 | -0.011 | 24 | x
CC1=NN(c2nc(-c3ccc(C)cc3)cs2)C(=O)C1N=Nc1ccc(C(N)=O)cc1 (stereo unspecified) | 0.1 | 4 | 0.077
C=CCCC(=O)Nc1ccc(Br)cn1 | 2.5* | 10 | 0.076
Cc1cc(C(=O)N/N=C/c2ccc[nH]2)no1 | 0.39 | 10 | x
Cc1ccc(-c2nn(CC(N)=O)c(=O)c3ccccc23)cc1S(=O)(=O)N(C)C | 0.72 | x | x
O=Cc1ccc(-c2cccc([N+](=O)[O-])c2)o1 | x | 9 | 0.1*
SMILES | ROMK primary | Biofilm kill mix | ROMK retest
Cc1cc(C)cc(NC(=O)Cn2c(SCc3cc(C)ccc3C)nc3ccncc32)c1 | -0.7 | 7 | x
O=C(O)C1CCCCC1C(=O)NCCc1ccncc1 (stereo unspecified) | 2.4* | x | 0.073
COCC(=O)Nc1sc2c(c1C(=O)OC)C(C(=O)OC)CC2 (stereo unspecified) | x | x | 0.081
O=C(C[n+]1cc2ccccc2c2ccccc21)c1ccccc1 | -3.8* | x | 0.057*
COc1cc(/C=N\n2cnnc2)ccc1OCC(=O)Nc1ccc(C)cc1 | x | x | 0.076
COc1ccc(/C=N/Nc2cc(=O)n(C)c(=O)n2C)cc1OC | x | 24 | x
CC(=O)Nc1nc(=O)c2ccccc2s1 | 0.28 | x | x
N=c1c2c3c(sc2ncn1Cc1ccco1)CCCCC3 | x | 13 | x
COc1ccc(/C=C2\SC(=S)N(CCCC(=O)Nc3ccccn3)C2=O)cc1OC | x | 15 | x
CC(=O)NCCc1nc2ccccc2n1CCOc1cccc(C)c1 | 0.081 | 11 | x
CCN(C#N)c1nc(NC(C)C)nc(NC(C)(C)C)n1 | -7.8* | 11 | 0.077
COc1ccc(/C(C#N)=C/c2ccccn2)cc1 | 0.7 | 17 | x
CC(/C=N/NC(=O)c1cc(-c2cccnc2)nc2c1c(C)nn2-c1ccccc1)=C\c1ccccc1 | x | 26 | u
COc1ccc(C2C(C(=O)c3ccccc3)=C(C)Nc3nc4ccccc4n32)cc1OC (stereo unspecified) | 0.62 | 9 | x
COC(=O)c1[nH]c2ccc(Cl)cc2c1NC(=O)CCN1CCN(C2CCCCC2)CC1 | -1.2 | x | x
C/C(O)=C\c1nc2ccccc2oc1=O | x | x | 0.074
CCCCCn1cnc2c(=S)nc(N)[nH]c21 | x | 8 | x
COc1ccccc1/C=C/C=N/NC(=O)Cc1cccs1 | 1.3 | 23 | x
CCCN(CCC)C(C)C(=O)NCC1(c2ccccc2)CCCC1 (stereo unspecified) | -0.89 | 20 | x
COCCCNC(=O)CN1C(=O)c2ccccc2C1=O | -0.0079 | x | x
